# Measured values: ChEMBL document CHEMBL1130108, “Synthesis of nonhydrolyzable analogues of thiazole-4-carboxamide and benzamide adenine dinucleotide containing fluorine atom at the C2' of adenine nucleoside: induction of K562 differentiation and inosine monophosphate dehydrogenase inhibitory activity” (J Med Chem, 1997)
# Where “and” joins values, the source holds several entries; their conditions need not be identical. Equal values may be shown once.
# Columns and labels:
# [1] = target: Inosine-5'-monophosphate dehydrogenase 2 (Homo sapiens, UniProt P12268); assay: The compound was assayed to determine the inhibitory activity against human Inosine-5'-monophosphate dehydrogenase 2
# K562 [2] = assay: The ability to induce differentiation in K562 cells was estimated by determining the fraction of benzidine positive cells converted following incubation with the compound.; assay type: functional, Homo sapiens
# Method in brief: (§1)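 K562 erythroleukemia cells incubated with analogue; differentiation scored as fraction of benzidine-positive cells; percent benzidine-positive cells normalized by dividing by the analogue concentration applied.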
# K562 [3] = assay: The concentration used to induce differentiation in K562 cells; assay type: functional, cell-based; conditions: Homo sapiens; method in brief: as §1
# K562 [4] = assay: Antiproliferative activity against K562 erythroid leukemic cells was determined.; assay type: functional, cell-based; conditions: Homo sapiens
# [5] = Percentage of benzidine positive cells is divided by the concentration used.; assay type: functional; parameters: unit not given here; method in brief: as §1
# K562 [6] = assay: Antiproliferative activity against K562 erythroid leukemic cells was determined; NE=no effect; assay type: functional, cell-based, Homo sapiens
# K562 [7] = assay: The concentration used.; assay type: functional, cell-based; conditions: Homo sapiens; method in brief: as §1
SMILES,IC50 [1] [µM],Positive cells (K562 [2]) [%],Concentration (K562 [3]) [µM],IC50 (K562 [4]) [µM],Concentration [5],IC50 (K562 [6]),Concentration (K562 [7]) [µM]
NC(=O)c1csc([C@@H]2O[C@H](COP(=O)(O)OP(=O)(O)OC[C@@H]3O[C@H](n4cnc5c(N)ncnc54)[C@@H](F)[C@H]3O)[C@@H](O)[C@H]2O)n1,2.6,56,13,3.8,10.4,–,–
NC(=O)c1csc([C@H]2O[C@@H](COP(=O)(O)OP(=O)(O)OC[C@H]3O[C@@H](n4cnc5c(N)ncnc54)[C@H](O)[C@@H]3O)[C@H](O)[C@@H]2O)n1,–,70,15,3.7,–,–,–
NC(=O)c1cccc([C@@H]2O[C@H](COP(=O)(O)CP(=O)(O)OC[C@@H]3O[C@H](n4cnc5c(N)ncnc54)[C@H](F)[C@H]3O)[C@@H](O)[C@H]2O)c1,175,9,75,–,0.1,Not Active,–
NC(=O)c1csc([C@@H]2O[C@H](COP(=O)(O)CP(=O)(O)OC[C@@H]3O[C@H](n4cnc5c(N)ncnc54)[C@H](F)[C@H]3O)[C@@H](O)[C@H]2O)n1,6,9.5,14,70,0.7,–,–
NC(=O)c1csc([C@@H]2O[C@H](COP(=O)(O)C(F)(F)P(=O)(O)OC[C@@H]3O[C@H](n4cnc5c(N)ncnc54)[C@H](F)[C@H]3O)[C@@H](O)[C@H]2O)n1,0.8,40,13,13,3.1,–,–
NC(=O)c1csc([C@@H]2O[C@H](CO)[C@@H](O)[C@H]2O)n1 [TIAZOFURIN],–,80,15,3,–,–,–
NC(=O)c1cccc([C@@H]2O[C@H](COP(=O)(O)CP(=O)(O)OC[C@@H]3O[C@H](n4cnc5c(N)ncnc54)[C@@H](O)[C@H]3O)[C@@H](O)[C@H]2O)c1,0.8,–,15,68,0.6 and 0.8,–,60
NC(=O)c1csc([C@@H]2O[C@H](COP(=O)(O)CP(=O)(O)OC[C@@H]3O[C@H](n4cnc5c(N)ncnc54)[C@@H](O)[C@H]3O)[C@@H](O)[C@H]2O)n1,0.11,35,14.3,18,–,–,–
NC(=O)c1csc([C@@H]2O[C@H](COP(=O)(O)OP(=O)(O)OC[C@@H]3O[C@H](n4cnc5c(N)ncnc54)[C@@H](O)[C@H]3F)[C@@H](O)[C@H]2O)n1,0.7,26,2.5,3.2,10.4,–,–
NC(=O)c1csc([C@@H]2O[C@H](COP(=O)(O)C(F)(F)P(=O)(O)OC[C@@H]3O[C@H](n4cnc5c(N)ncnc54)[C@@H](O)[C@H]3O)[C@@H](O)[C@H]2O)n1,0.3,48,14,11,3.4,–,–
